Series [1] concerns N2a cells. Kind of series: Cell viability of uninduced N2a cells in the presence of compounds. The format is cell-based. As to conditions: 60 µM compound, 4 days 37°C, untreated = 100%. An outline of the steps: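 Uninduced N2a cells (no tau expression) grown 4 days at 37 °C in culture medium with test compound at 60 µM, or at several concentrations from 0 to 60 µM. Viability measured by MTT assay per kit instructions. Values normalised to the uninduced compound-untreated sample (100%).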

In series [2] the test system is inducible N2aTau^4RDΔK280 cells. Kind of series: Inhibition of Tau aggregation in inducible N2a cells, ThS+ cells counted by FACS. The class given is cell-based. An outline of the steps:
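Inducible N2a-Tau4RDΔK280 cells in suspension, with 0.0005% (12 µM) ThS added. Tau induced with 1 µg/ml doxycycline. Compound at 60 µM, or 0–60 µM, for 4 days at 37 °C. Floating and adherent cells pooled, pelleted and PBS-washed. ThS+ cells counted by flow cytometry (ex 495/em 519 nm). Induced DMSO-treated sample set to 100%.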

Structures are written as SMILES.

For `O=C(NNc1nc(-c2ccc([N+](=O)[O-])cc2)cs1)c1ccc2nc[nH]c2c1` [BSc3094], the “viability N2a cells (MTT)” value in series [1] came to 101.9 ± 3.8%. Besides, the “amount of ThS-positive cells (FACS), in words” value in series [2] (15 µM in the medium, 4 days, N2a cells expressing K18ΔK280) is given as “decreases”. For the same compound, the “reduction of Tau^4RDΔK280 aggregation in N2a cells compared to control” value in series [2] (60 µM compound, ThS+ cells by FACS) is on record as 93%. Besides, the “effectiveness in reducing aggregation in N2a cells relative to the best hits” value in series [2] (compared to our best hits) is recorded as 2-3.

The values above are taken from paper PMC4976804 (Current Alzheimer research, 2015).
